The values that follow come from ChEMBL document CHEMBL1667863, “Amino-benzosuberone: a novel warhead for selective inhibition of human aminopeptidase-N/CD13” (Bioorg Med Chem, 2011).

Data set [1] in a line: Inhibition of Aeromonas proteolytica aminopeptidase by Dixon plot analysis. Set-up: species or system Vibrio proteolyticus. In outline: (§1)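 Compounds tested as racemates; IC50 obtained from Dixon plots, with substrate set at the Km of each enzyme.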
The target of a further data set is T1, Cytosol aminopeptidase (Bos taurus, UniProt P00727).
T1 sequence (P00727 whole entry): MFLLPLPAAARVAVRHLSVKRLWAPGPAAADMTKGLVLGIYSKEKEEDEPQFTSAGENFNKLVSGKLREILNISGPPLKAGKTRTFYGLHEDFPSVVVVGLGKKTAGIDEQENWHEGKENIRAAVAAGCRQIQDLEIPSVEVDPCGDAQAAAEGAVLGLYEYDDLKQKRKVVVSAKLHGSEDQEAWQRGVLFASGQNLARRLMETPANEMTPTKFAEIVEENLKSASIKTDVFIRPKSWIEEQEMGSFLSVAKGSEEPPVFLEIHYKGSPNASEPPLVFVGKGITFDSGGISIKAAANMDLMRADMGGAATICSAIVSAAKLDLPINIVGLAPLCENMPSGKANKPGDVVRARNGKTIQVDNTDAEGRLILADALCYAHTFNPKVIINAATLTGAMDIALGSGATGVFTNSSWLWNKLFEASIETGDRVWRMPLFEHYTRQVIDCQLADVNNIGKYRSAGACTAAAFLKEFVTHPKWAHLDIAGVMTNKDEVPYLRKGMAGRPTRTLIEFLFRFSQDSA
Put plainly: Inhibition of bovine lens cytosolic leucine aminopeptidase by Dixon plot analysis. Set-up: species or system Lens of camera-type eye. In outline:
as §1

Data set [2] deals with T2, Leukotriene A-4 hydrolase (Homo sapiens, UniProt P09960).
T2 sequence (P09960 whole entry): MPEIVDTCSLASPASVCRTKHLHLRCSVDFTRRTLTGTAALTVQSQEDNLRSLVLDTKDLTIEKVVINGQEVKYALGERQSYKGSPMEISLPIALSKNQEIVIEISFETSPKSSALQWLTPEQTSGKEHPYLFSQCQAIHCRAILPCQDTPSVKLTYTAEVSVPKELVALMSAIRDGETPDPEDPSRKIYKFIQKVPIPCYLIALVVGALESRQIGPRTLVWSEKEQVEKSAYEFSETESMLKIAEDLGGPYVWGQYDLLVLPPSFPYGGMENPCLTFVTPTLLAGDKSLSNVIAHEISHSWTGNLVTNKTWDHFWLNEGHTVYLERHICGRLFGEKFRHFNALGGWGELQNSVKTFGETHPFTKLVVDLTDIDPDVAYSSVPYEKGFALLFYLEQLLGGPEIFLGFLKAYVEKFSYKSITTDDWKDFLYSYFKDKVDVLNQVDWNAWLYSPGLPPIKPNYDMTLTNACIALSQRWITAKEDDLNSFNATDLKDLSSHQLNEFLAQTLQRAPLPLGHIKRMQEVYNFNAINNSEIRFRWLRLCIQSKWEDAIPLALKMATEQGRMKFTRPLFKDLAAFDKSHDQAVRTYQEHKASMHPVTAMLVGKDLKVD
Put plainly: Inhibition of aminopeptidase activity of human leukotriene A4 hydrolase by Dixon plot analysis. In outline:
as §1

The target of the next data set is Aminopeptidase N (Homo sapiens, UniProt P15144). Nature of the data set: Inhibition of human aminopeptidase N by Dixon plot analysis.
Data set [3] can be described thus: Chemical stability of the compound. Format: physicochemical.
Data set [4] addresses T3, Aminopeptidase N (Sus scrofa) (UniProt P15145).
T3 sequence (whole entry): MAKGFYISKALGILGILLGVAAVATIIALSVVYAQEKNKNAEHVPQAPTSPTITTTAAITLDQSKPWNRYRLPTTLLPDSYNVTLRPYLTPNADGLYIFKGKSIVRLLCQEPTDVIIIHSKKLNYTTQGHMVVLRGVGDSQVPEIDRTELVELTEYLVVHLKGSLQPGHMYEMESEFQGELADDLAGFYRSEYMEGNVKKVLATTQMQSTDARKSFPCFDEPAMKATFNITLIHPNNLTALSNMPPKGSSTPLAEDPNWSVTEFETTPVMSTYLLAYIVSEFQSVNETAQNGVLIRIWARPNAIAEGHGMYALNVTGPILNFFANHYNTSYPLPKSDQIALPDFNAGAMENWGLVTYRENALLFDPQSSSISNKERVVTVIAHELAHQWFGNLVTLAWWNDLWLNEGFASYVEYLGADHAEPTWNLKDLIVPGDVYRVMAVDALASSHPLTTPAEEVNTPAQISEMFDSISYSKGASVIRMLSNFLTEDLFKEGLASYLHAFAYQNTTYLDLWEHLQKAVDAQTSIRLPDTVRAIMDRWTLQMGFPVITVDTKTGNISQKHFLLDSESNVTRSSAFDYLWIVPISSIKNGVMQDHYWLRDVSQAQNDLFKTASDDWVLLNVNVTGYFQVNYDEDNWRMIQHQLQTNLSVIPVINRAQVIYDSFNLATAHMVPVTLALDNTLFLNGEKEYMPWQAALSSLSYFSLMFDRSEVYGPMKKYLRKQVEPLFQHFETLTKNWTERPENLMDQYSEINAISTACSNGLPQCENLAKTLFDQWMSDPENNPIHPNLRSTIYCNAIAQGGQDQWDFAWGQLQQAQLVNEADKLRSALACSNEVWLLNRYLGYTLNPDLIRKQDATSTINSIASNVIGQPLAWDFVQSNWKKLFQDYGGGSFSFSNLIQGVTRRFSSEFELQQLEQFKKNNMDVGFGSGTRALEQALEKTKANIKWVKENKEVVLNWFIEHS
Put plainly: Inhibition of porcine kidney aminopeptidase N at 2 uM after 8 hrs. In outline: (§2)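 Porcine kidney APN (3 milliunits, added to start the reaction) in 20 mM Tris-HCl pH 7.5 at 25 °C; substrate leucine-para-nitroanilide 0.2 mM; para-nitroaniline release followed at 405 nm for up to 10 h; inhibitor at 2 µM; velocities compared with a no-inhibitor control.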

The target in data set [5] is T3, Aminopeptidase N (Sus scrofa). Nature of the data set: Inhibition of porcine kidney aminopeptidase N at 2 uM after 1 hr. The method in brief:
as §2

Structures can show the parent of a compound that is named as a salt. Active and inactive are the calls of the source. The rule behind the calls is not given here.

Broadly, the IC50 is the midpoint of a concentration-inhibition curve. As a reminder, the inhibition is the change of the read-out against control, counted positive when it falls. The term Ki denotes a measure of affinity in units of concentration, obtained from inhibition or displacement. Low values mean higher affinity, high ones lower affinity.

Chain of Aminopeptidase N (P15144 whole entry): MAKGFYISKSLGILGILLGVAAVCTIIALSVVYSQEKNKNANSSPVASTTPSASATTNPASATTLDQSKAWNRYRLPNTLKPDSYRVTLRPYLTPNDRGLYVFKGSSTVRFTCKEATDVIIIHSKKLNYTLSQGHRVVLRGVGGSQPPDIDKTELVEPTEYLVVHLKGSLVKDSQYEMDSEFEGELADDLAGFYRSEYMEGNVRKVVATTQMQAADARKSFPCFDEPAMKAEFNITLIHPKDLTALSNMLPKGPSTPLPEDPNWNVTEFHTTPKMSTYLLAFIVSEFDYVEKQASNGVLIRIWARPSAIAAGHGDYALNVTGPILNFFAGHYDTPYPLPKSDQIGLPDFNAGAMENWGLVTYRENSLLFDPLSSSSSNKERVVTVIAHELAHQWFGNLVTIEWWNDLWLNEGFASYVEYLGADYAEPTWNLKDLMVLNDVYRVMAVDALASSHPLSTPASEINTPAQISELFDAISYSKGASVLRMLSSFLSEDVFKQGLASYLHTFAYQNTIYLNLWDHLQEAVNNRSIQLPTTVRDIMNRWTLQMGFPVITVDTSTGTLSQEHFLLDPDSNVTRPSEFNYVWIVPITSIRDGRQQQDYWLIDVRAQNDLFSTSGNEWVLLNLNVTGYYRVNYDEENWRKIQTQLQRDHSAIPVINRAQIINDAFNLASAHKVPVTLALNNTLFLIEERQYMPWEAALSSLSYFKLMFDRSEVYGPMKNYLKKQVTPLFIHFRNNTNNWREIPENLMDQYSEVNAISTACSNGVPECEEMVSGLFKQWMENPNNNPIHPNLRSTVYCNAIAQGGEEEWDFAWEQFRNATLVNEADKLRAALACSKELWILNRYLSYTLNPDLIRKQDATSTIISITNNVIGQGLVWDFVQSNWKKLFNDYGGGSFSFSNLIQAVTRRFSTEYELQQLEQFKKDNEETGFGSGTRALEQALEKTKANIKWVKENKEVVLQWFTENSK

Consider `N[C@H]1CCc2ccccc2C[C@H]1O` (relative stereo), for which the IC50 (in data set [1]; on Cytosol aminopeptidase) was over 1000 µM each time.
`NC1Cc2ccccc2CCC1=O` (configuration not stated): the IC50 (in data set [2]; in data set [1]; at Cytosol aminopeptidase; on Aminopeptidase N) was over 1000 µM each time.
Consider `NC1CCCCCC1=O` (configuration not stated) [2-AMINOCYCLOHEPTANONE HYDROCHLORIDE], for which the IC50 in data set [1] is 350 µM; against Cytosol aminopeptidase, over 100 µM; on Aminopeptidase N, 310 µM.
Turning to `NC1C(=O)Cc2ccccc21` (configuration not stated), the IC50 is over 1000 µM in data set [2], 150 µM in data set [1] and over 1000 µM against Cytosol aminopeptidase.
Regarding `CC(C)C[C@H](NC(=O)[C@@H](O)[C@H](N)Cc1ccccc1)C(=O)O` [UBENIMEX], in data set [1], the IC50 stood at 0.0016 µM.
For `Cl.NC1CCc2ccccc2CC1=O` (configuration not stated), the Stability entry in data set [3] is “Stable”. Also, the results for the IC50 (in data set [2]; in data set [1]; against Cytosol aminopeptidase) were over 1000 µM, 900 µM and over 1000 µM, respectively. For the same compound, the inhibition in data set [4] was 60%. Besides, at Aminopeptidase N, the Ki was 1 µM.
Turning to `NC1CCc2ccccc2C/C1=N/O` (configuration not stated), the IC50 in data set [2] is over 1000 µM; in data set [1] it was 15 µM; on Cytosol aminopeptidase, over 1000 µM; against Aminopeptidase N, 110 µM.
In data set [5], `NC1Cc2ccccc2CC1=O` (configuration not stated) showed an inhibition of 60%. For the same compound, the IC50 was over 1000 µM in data set [2] and 130 µM in data set [1]. The inhibition result in data set [4] was “inactive”.
